ChEMBL document CHEMBL4808167, “Design, Synthesis, and Evaluation of Small Molecule Gαq/11 Protein Inhibitors for the Treatment of Uveal Melanoma” (J Med Chem, 2021)
Calls of active or inactive are those of the source. The calls are words filed in the database; no cut-off is given here.

Assays:
[1] = system: 921; assay: Antiproliferative activity against human 92.1 cells assessed as inhibition of cell growth at 10 to 15 uM after 72 hrs by CKK8 assay; format: functional, cell-based; settings: dose 10-15 µM
[2] = (§1) Antiproliferative activity against human MP41 cells assessed as inhibition of cell growth after 72 hrs by CCK8 assay; format: functional, cell-based; settings: MP41, 72 h
Procedure, shortened: (§2)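 92.1 or MP41 cells in RPMI-1640 with 10% FBS were seeded at 3 × 10³ cells/well. Exposed to serial concentrations for 72 h at 37 °C, 5% CO₂. CCK-8 added for 1−4 h, absorbance read at 450 nm. IC₅₀ from concentration−response curve fit, mean ± SD.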

[3] = system: MP41; assay: as §1; format: functional, cell-based; procedure, shortened: as §2
[4] = system: 921; assay: Inhibition of colony formation in human 921 cells at 1 to 5 uM after 9 days by crystal violet staining based light microscopic analysis; format: functional, cell-based; settings: dose 1-5 µM, time 9.0 day
Procedure, shortened: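 Cells seeded 4 × 10³/well, incubated overnight at 37 °C, 5% CO₂, then exposed to compound for 9 days until colonies visible, medium and inhibitor replaced every 3 days. Fixed in 4% paraformaldehyde 15 min, crystal violet-stained 30 min, colonies counted. Repeated twice.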

[5] = system: 921; assay: Inhibition of cell invasion in human 921 cells at 5 to 15 uM incubated for 48 hrs by transwell assay; format: functional, cell-based; settings: dose 5-15 µM
Procedure, shortened: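 92.1 or MP41 cells (1 × 10⁴/well) seeded in serum-free medium in the upper transwell chamber, with 20% FBS medium below. Left overnight, then treated 48 h. Non-migrated cells swabbed off; cells on the lower side stained with crystal violet 30 min and counted by light microscopy (×40 for migration, ×100 for invasion). Mean ± SD, n = 3.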

[6] = Half life in ICR mouse at 30 mg/kg, po measured upto 24 hrs by LC-MS/MS analysis; format: ADME, organism-based; settings: in vivo
Procedure, shortened: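 Single dose in male ICR mice, 10 mg/kg iv or 30 mg/kg po, dissolved in 5% DMSO/95% saline. Blood drawn by catheter at 0, 5, 15, 30 min and 1, 2, 4, 6, 8, 24 h. Plasma spun 6800g 6 min at 2−8 °C, stored −80 °C, quantified by LC−MS/MS. Noncompartmental parameters, mean ± SD, n = 6.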

[7] = Induction of apoptosis in human MP41 cells assessed as early apoptotic cells at 15 uM after 48 hrs by Annexin-V-FITC/propidium iodide staining based flow cytometry (reference value: 2.96%); format: functional
[8] = Toxicity in nude BALB/c mouse xenografted with human MP41 cells assessed as morphological changes in lung tissue at 10 to 30 mg/kg, ip administered once daily for 21 days and measured every 3 days by HE staining based assay; format: organism-based; settings: in vivo, 504 h, dose 10-30 mg/kg, time 21 day
Procedure, shortened: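 Nude BALB/c mice bearing serially passaged MP41 tumour slices (tertiary recipients, n = 8/group, randomized) dosed ip daily for 21 days at 10 or 30 mg/kg/d or vehicle. Body weight monitored every 3 days. Tissues collected at sacrifice, fixed in 4% paraformaldehyde 24 h, paraffin-embedded, H&E stained, viewed at ×100.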

half-life [6]: 1.41 h
SMILES: CC[C@@H](C)[C@H](N)C(=O)N1CCn2cc(-c3ccccc3)nc2[C@@H]1CC1CCCCC1
Activity [1]: Active | IC50 [2]: 24.8 µM | Activity [3]: Dose-Dependent Effect | inhibition [4]: Active | inhibition [5]: Active | Activity [7]: 5.32% | Activity [8]: Non-Toxic
